Experimental findings from ChEMBL document CHEMBL4257520, “Design, synthesis and bioactivity investigation of tetrandrine derivatives as potential anti-cancer agents” (Medchemcomm, 2018) are described below.

One experiment deals with HEL. The experiment in a line: Antiproliferative activity against HEL cells after 48 hrs by MTT assay. The class given is functional, cell-based. Particulars: Homo sapiens. The essentials:
(§1)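 MTT assay on human cancer lines held at 37 °C, 95% humidity, 5% CO2. Cells were exposed to compounds at 20.0–0.5 μM for 48 h, then washed twice with PBS. MTT (5 mg mL–1 in PBS) was added for 4 h at 37 °C, the formazan was dissolved in DMSO, and A490 was read. IC50 comes from replicate wells over three independent experiments.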
On the technique in general: Formazan colour is commonly taken as a measure of viable cells.

The subject of another experiment is K562. The experiment in a line: Antiproliferative activity against human K562 cells after 48 hrs by MTT assay. The class given is functional, cell-based. The following applies: K562, 48 h. The essentials: as §1
For the next experiment, the system named is PC-3. The experiment in a line: Antiproliferative activity against human PC3 cells after 48 hrs by MTT assay. The class given is functional, cell-based. The following applies: PC-3, 48 h. The essentials:
as §1

Experiment [1] can be described thus: Antiproliferative activity against human WM9 cells after 48 hrs by MTT assay. The class given is functional, cell-based. The following applies: WM9, 48 h. The essentials: as §1
The test system of the next experiment is MDA-MB-231. Nature of the experiment: Antiproliferative activity against human MDA-MB-231 cells after 48 hrs by MTT assay. The class given is functional, cell-based. Particulars: MDA-MB-231, 48 h. An outline of the steps: as §1
The next experiment concerns L02. Nature of the experiment: Cytotoxicity against human HL7702 cells after 48 hrs by MTT assay. The class given is cell-based. Particulars: L02, 48 h. An outline of the steps: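 Normal human liver HL7702 cells were assessed by MTT assay, with formazan absorbance as the read-out, to give an IC50 for cytotoxicity.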

As usually defined, the IC50 is the concentration that inhibits the measured activity by half. Low values mean inhibition by little substance, high ones a need for much substance. On to `CC[C@]1(O)C[C@H]2CN(CCc3c([nH]c4ccccc34)[C@@](C(=O)OC)(c3cc4c(cc3OC)N(C=O)[C@H]3[C@@](O)(C(=O)OC)[C@H](OC(C)=O)[C@]5(CC)C=CCN6CC[C@]43[C@@H]65)C2)C1` [VINCRISTINE], for which the IC50 in the experiment on HEL is 5.97 µM; with K562, 5.36 µM; in the experiment on PC-3, 5.31 µM; in experiment [1], 4.28 µM; with MDA-MB-231, 9.86 µM.
For `COc1cc(N)c2cc1Oc1ccc(cc1)C[C@H]1c3cc(c(OC)cc3CCN1C)Oc1c(OC)c(OC)cc3c1[C@H](C2)N(C)CC3` the same measures were 6.66 µM, 3 µM, 2.67 µM, 6.36 µM and 3.55 µM.
Consider `COc1cc(NS(=O)(=O)c2ccccc2[N+](=O)[O-])c2cc1Oc1ccc(cc1)C[C@H]1c3cc(c(OC)cc3CCN1C)Oc1c(OC)c(OC)cc3c1[C@H](C2)N(C)CC3`, for which the IC50 with HEL is 5.72 µM; in the experiment on K562 it was 5.05 µM; in the experiment on PC-3, 7.3 µM; in experiment [1], 3.26 µM; in the experiment with MDA-MB-231, 2.51 µM; with L02 it was 16.2 µM.
For the compound `COc1cc(NS(=O)(=O)c2ccc(Cl)nc2)c2cc1Oc1ccc(cc1)C[C@H]1c3cc(c(OC)cc3CCN1C)Oc1c(OC)c(OC)cc3c1[C@H](C2)N(C)CC3`, the IC50 stood at 6.01 µM in the experiment on HEL; 5.95 µM in the experiment with K562; 5.76 µM with PC-3; 7.93 µM in experiment [1]; 6.84 µM with MDA-MB-231; 19.5 µM in the experiment on L02.
Regarding `COc1cc(NS(=O)(=O)c2ccc(Br)cc2)c2cc1Oc1ccc(cc1)C[C@H]1c3cc(c(OC)cc3CCN1C)Oc1c(OC)c(OC)cc3c1[C@H](C2)N(C)CC3`, the IC50 in the experiment on HEL was 3.83 µM; in the experiment with K562 it was 3.72 µM; with PC-3 it was 3.98 µM; in experiment [1] it was 8.51 µM; in the experiment on MDA-MB-231 it was 5.6 µM; with L02 it was 9.38 µM.
As to `COc1cc(NS(=O)(=O)c2cc(Cl)cc(Cl)c2)c2cc1Oc1ccc(cc1)C[C@H]1c3cc(c(OC)cc3CCN1C)Oc1c(OC)c(OC)cc3c1[C@H](C2)N(C)CC3`, the IC50 in the experiment with HEL turned out to be 5.68 µM; in the experiment on K562, 1.47 µM; in the experiment on PC-3 it was 3.41 µM; in experiment [1], 3.7 µM; in the experiment on MDA-MB-231 it was 3.88 µM; in the experiment with L02, 13.7 µM.
Take `COc1cc(NS(=O)(=O)c2c(C(C)C)cc(C(C)C)cc2C(C)C)c2cc1Oc1ccc(cc1)C[C@H]1c3cc(c(OC)cc3CCN1C)Oc1c(OC)c(OC)cc3c1[C@H](C2)N(C)CC3`: the IC50 came to 5.31 µM in the experiment with HEL; 6.76 µM in the experiment with K562; 5.46 µM in the experiment with PC-3; 2.13 µM in experiment [1]; 5.43 µM with MDA-MB-231; 32.1 µM in the experiment on L02.
Regarding `COc1cc(NS(=O)(=O)c2cccc(Br)c2)c2cc1Oc1ccc(cc1)C[C@H]1c3cc(c(OC)cc3CCN1C)Oc1c(OC)c(OC)cc3c1[C@H](C2)N(C)CC3`, the 50% inhibitory concentration (IC50) in the experiment with HEL was 2.9 µM; with K562 it was 1.46 µM; with PC-3 it was 3.47 µM; in experiment [1], 1.68 µM; with MDA-MB-231 it was 3.81 µM; in the experiment with L02, 8.73 µM.
Turning to `COc1cc(NS(=O)(=O)C(F)(F)F)c2cc1Oc1ccc(cc1)C[C@H]1c3cc(c(OC)cc3CCN1C)Oc1c(OC)c(OC)cc3c1[C@H](C2)N(C)CC3`, the IC50 in the experiment with HEL came out at 5.83 µM; in the experiment with K562 it was 7.12 µM; in the experiment with PC-3 it was 5.57 µM; in experiment [1] it was 5.8 µM; in the experiment on MDA-MB-231, 6.69 µM; with L02 it was 18.6 µM.
`COc1ccc2cc1Oc1ccc(cc1)C[C@H]1c3cc(c(OC)cc3CCN1C)Oc1c(OC)c(OC)cc3c1[C@H](C2)N(C)CC3` [FANCHININ]: the IC50 is 7.45 µM with HEL; 11.8 µM in the experiment on K562; 5.86 µM with PC-3; 6.1 µM in experiment [1]; 8.94 µM in the experiment with MDA-MB-231; 44.2 µM in the experiment with L02.
For the compound `COc1cccc(S(=O)(=O)Nc2cc(OC)c3cc2C[C@H]2c4c(cc(OC)c(OC)c4Oc4cc5c(cc4OC)CCN(C)[C@H]5Cc4ccc(cc4)O3)CCN2C)c1`, the IC50 with HEL was determined as 8.59 µM; in the experiment on K562 it was 3.22 µM; with PC-3, 3.99 µM; in experiment [1], 4.11 µM; in the experiment with MDA-MB-231, 4.56 µM; with L02, 28.2 µM.
On to `COc1cc(NS(=O)(=O)c2c(C)cc(C)cc2C)c2cc1Oc1ccc(cc1)C[C@H]1c3cc(c(OC)cc3CCN1C)Oc1c(OC)c(OC)cc3c1[C@H](C2)N(C)CC3`, for which the IC50 came to 4.81 µM with HEL; 3.24 µM with K562; 3.29 µM in the experiment on PC-3; 4.16 µM in experiment [1]; 5.31 µM in the experiment on MDA-MB-231; 21.2 µM in the experiment on L02.
For the compound `COc1cc(NS(=O)(=O)c2ccc(F)cc2)c2cc1Oc1ccc(cc1)C[C@H]1c3cc(c(OC)cc3CCN1C)Oc1c(OC)c(OC)cc3c1[C@H](C2)N(C)CC3`, the IC50 came to 1.57 µM in the experiment on HEL; 3.28 µM in the experiment on K562; 3.24 µM with PC-3; 4.33 µM in experiment [1]; 7.79 µM in the experiment with MDA-MB-231; 12.1 µM with L02.
For the compound `COc1cc([N+](=O)[O-])c2cc1Oc1ccc(cc1)C[C@H]1c3cc(c(OC)cc3CCN1C)Oc1c(OC)c(OC)cc3c1[C@H](C2)N(C)CC3`, the concentration for half-maximal inhibition (IC50) in the experiment with HEL was determined as 7.36 µM; in the experiment with K562, 9.05 µM; in the experiment with PC-3, 6.81 µM; in experiment [1], 12.1 µM; in the experiment on MDA-MB-231 it was 11.3 µM.
On to `COc1cc(NS(=O)(=O)c2ccc(NC(C)=O)cc2)c2cc1Oc1ccc(cc1)C[C@H]1c3cc(c(OC)cc3CCN1C)Oc1c(OC)c(OC)cc3c1[C@H](C2)N(C)CC3`, for which the IC50 in the experiment on HEL came out at 10.8 µM; in the experiment with K562, 3.47 µM; in the experiment on PC-3 it was 4.75 µM; in experiment [1] it was 3.31 µM; in the experiment on MDA-MB-231, 6.61 µM; in the experiment on L02 it was 17.5 µM.
For `COc1cc(NS(=O)(=O)c2ccc(C(C)(C)C)cc2)c2cc1Oc1ccc(cc1)C[C@H]1c3cc(c(OC)cc3CCN1C)Oc1c(OC)c(OC)cc3c1[C@H](C2)N(C)CC3`, the IC50 in the experiment with HEL was determined as 9.58 µM; in the experiment on K562, 3.19 µM; with PC-3 it was 4.86 µM; in experiment [1], 4.07 µM; in the experiment with MDA-MB-231 it was 5.25 µM; in the experiment with L02 it was 26.2 µM.
As to `COc1cc(NS(=O)(=O)c2ccccc2)c2cc1Oc1ccc(cc1)C[C@H]1c3cc(c(OC)cc3CCN1C)Oc1c(OC)c(OC)cc3c1[C@H](C2)N(C)CC3`, the IC50 in the experiment with HEL amounted to 3.87 µM; in the experiment with K562, 3.07 µM; with PC-3 it was 4.44 µM; in experiment [1] it was 1.98 µM; in the experiment on MDA-MB-231 it was 7.48 µM; in the experiment with L02 it was 13.5 µM.
On to `CCCCS(=O)(=O)Nc1cc(OC)c2cc1C[C@H]1c3c(cc(OC)c(OC)c3Oc3cc4c(cc3OC)CCN(C)[C@H]4Cc3ccc(cc3)O2)CCN1C`, for which the IC50 with HEL came out at 6.77 µM; in the experiment on K562 it was 7.26 µM; in the experiment with PC-3 it was 5.19 µM; in experiment [1], 6.35 µM; in the experiment with MDA-MB-231 it was 5.33 µM; with L02, 22.5 µM.
Take `COc1cc(NS(=O)(=O)c2ccccc2Cl)c2cc1Oc1ccc(cc1)C[C@H]1c3cc(c(OC)cc3CCN1C)Oc1c(OC)c(OC)cc3c1[C@H](C2)N(C)CC3`: the IC50 in the experiment on HEL came out at 3.48 µM; in the experiment on K562 it was 3.57 µM; in the experiment with PC-3, 4.63 µM; in experiment [1], 4.09 µM; in the experiment with MDA-MB-231, 7.42 µM; in the experiment on L02, 7.91 µM.
In the case of `COc1cc(NS(=O)(=O)c2ccccc2F)c2cc1Oc1ccc(cc1)C[C@H]1c3cc(c(OC)cc3CCN1C)Oc1c(OC)c(OC)cc3c1[C@H](C2)N(C)CC3`, the IC50 in the experiment on HEL worked out at 3.04 µM; in the experiment on K562 it was 5.84 µM; in the experiment with PC-3, 5.89 µM; in experiment [1], 4.19 µM; in the experiment on MDA-MB-231, 7.89 µM; with L02, 16.3 µM.
With `COc1cc(NS(=O)(=O)c2ccc(C(F)(F)F)cc2)c2cc1Oc1ccc(cc1)C[C@H]1c3cc(c(OC)cc3CCN1C)Oc1c(OC)c(OC)cc3c1[C@H](C2)N(C)CC3`, the IC50 with HEL came out at 2.87 µM; with K562, 3.61 µM; with PC-3 it was 3.81 µM; in experiment [1], 4.43 µM; in the experiment with MDA-MB-231, 6.55 µM; in the experiment on L02, 8.11 µM.
For `COc1cc(NS(=O)(=O)c2cccc([N+](=O)[O-])c2)c2cc1Oc1ccc(cc1)C[C@H]1c3cc(c(OC)cc3CCN1C)Oc1c(OC)c(OC)cc3c1[C@H](C2)N(C)CC3`, the half-inhibitory concentration (IC50) in the experiment with HEL is 2.17 µM; in the experiment with K562 it was 1.78 µM; in the experiment with PC-3 it was 1.94 µM; in experiment [1], 3.36 µM; in the experiment with MDA-MB-231 it was 6.37 µM; in the experiment on L02 it was 10.1 µM.
For the compound `COc1cc(NS(C)(=O)=O)c2cc1Oc1ccc(cc1)C[C@H]1c3cc(c(OC)cc3CCN1C)Oc1c(OC)c(OC)cc3c1[C@H](C2)N(C)CC3`, the IC50 was found to be 2.6 µM with HEL; 3.57 µM in the experiment on K562; 3.37 µM in the experiment with PC-3; 2.58 µM in experiment [1]; 5.67 µM with MDA-MB-231; 14.7 µM with L02.
For the compound `COc1cc(NS(=O)(=O)c2ccc([N+](=O)[O-])cc2)c2cc1Oc1ccc(cc1)C[C@H]1c3cc(c(OC)cc3CCN1C)Oc1c(OC)c(OC)cc3c1[C@H](C2)N(C)CC3`, the IC50 is 3.68 µM in the experiment with HEL; 4.03 µM with K562; 4.44 µM in the experiment with PC-3; 4.24 µM in experiment [1]; 7.12 µM with MDA-MB-231; 14.1 µM in the experiment on L02.
